DYRK1A inh: inhibitors of rat Dyrk1A kinase. ADP-Glo luminescence, NFATc1 peptide. inhibition, % at 12.5 µM. 310,000 tested, 0.43% active. AID 504441; in the data active = inhibition above about 50%;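 also: plate controls were vehicle with enzyme for no effect and no enzyme for full effect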
ALR inh: human ALR oxidase inhibition via reduced H2O2 | 290,000 tested, 3.8% active | inhibition, % (test concentration not listed) | AID 485317 | purified ALR, DTT oxidation, H2O2 HRP-luminol luminescence | P55789;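 active = mean replicate inhibition above about 79%, with every replicate also reaching it, limit read from the data; inconclusive = only one of the two criteria met; inactive = mean below limit and not every replicate reaching it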
Target sequence (P55789 whole entry, looked up): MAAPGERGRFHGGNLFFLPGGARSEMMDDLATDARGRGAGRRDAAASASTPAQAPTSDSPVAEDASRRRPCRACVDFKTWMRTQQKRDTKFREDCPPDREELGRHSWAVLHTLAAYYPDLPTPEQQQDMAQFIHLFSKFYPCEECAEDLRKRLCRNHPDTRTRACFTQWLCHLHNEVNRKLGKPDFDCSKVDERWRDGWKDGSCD
CAL PDZ FP-1: CAL PDZ (human) peptide binding inhibition; Q9HD26; purified CAL PDZ, TMR-peptide fluorescence polarization, 1 h; inhibition, % at 24.9 µM; 300,000 tested, 0.92% active; AID 602252;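 active = mean inhibition of at least 30% with at least half of replicates also reaching 30%; inconclusive = no clear call, values can overlap the other calls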;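 also: 0% = DMSO neutral control and 100% = excess unlabeled competitor peptide PRC23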
CAL PDZ FP-2: inhibitors of human CAL PDZ peptide binding | Q9HD26 | purified CAL PDZ, TMR-peptide fluorescence polarization, 1 h | inhibition, % at 20 µM | 330,000 tested, 0.02% active | AID 504414;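 active = highest replicate inhibition of at least 40%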;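 also: plate controls were DMSO neutral control wells for no effect and unlabeled competitor peptide control wells for full effect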
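Test system: tagged CAL PDZ domain / Buffer or medium: sodium phosphate/NaCl buffer pH 7.4 with TCEP, IgG, Thesit / Reagent: TMR-labelled reporter peptide T*-PRC34 bound in PDZ groove / Compound dosing: single point, 20 µM / Schedule: 1 h incubation at room temperature before polarization reading / Technique: fluorescence polarization (mP) / Benchmarks: unlabelled peptide, DMSO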
Rtt109 HAT inh: C. albicans Rtt109 histone acetyltransferase inhibition; inhibition, % at 34.9 µM; purified Rtt109/Vps75, ThioGlo CoA-SH fluorescence, 4 h; AID 540336; Q5AAJ8; 330,000 tested, 0.16% active;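 active = inhibition of at least 50% in every replicate; inconclusive = best replicate reaches 50% inhibition but some replicates fall short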
Target sequence (Q5AAJ8 whole entry, looked up): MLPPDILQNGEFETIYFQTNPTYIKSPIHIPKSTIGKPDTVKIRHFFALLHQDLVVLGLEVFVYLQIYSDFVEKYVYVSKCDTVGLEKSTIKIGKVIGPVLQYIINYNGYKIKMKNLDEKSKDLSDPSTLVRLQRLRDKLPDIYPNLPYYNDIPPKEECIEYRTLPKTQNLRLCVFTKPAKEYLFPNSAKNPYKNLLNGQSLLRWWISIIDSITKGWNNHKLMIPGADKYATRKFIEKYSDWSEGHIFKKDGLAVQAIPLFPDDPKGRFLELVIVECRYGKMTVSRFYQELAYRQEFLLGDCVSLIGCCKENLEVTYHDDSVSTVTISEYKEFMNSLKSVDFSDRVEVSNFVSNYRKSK
The depositor's hits bear a star; ? = inconclusive; nt = no result shown. Hits are enriched below; roughly 4.3% of the tested compounds scored in any of these assays.

SMILES | DYRK1A inh | ALR inh | CAL PDZ FP-1 | CAL PDZ FP-2 | Rtt109 HAT inh
COc1ccc(-c2nc3ncccn3c2Nc2ccc3c(c2)OCCO3)cc1 | -2.5 | nt | -1.4 | -2.3 | 6.8
Cn1ccnc1SCc1cn2cc(Br)ccc2n1 | 2.1 | 98.6* | -3.1 | -0.5 | 0.0
Cc1oc(-c2ccc(Cl)cc2)nc1CS(=O)CC(=O)NCc1ccccn1 (stereo not drawn) | -9.0 | 98.8* | -2.6 | -2.5 | 0.1
O=C(CCS(=O)(=O)c1ccccc1)Nc1ccccc1F | -3.3 | nt | 26.1 | -0.4 | nt
COc1ccc(OCC(=O)Sc2ccc(C)cc2)cc1 | -2.9 | 98.2* | -0.3 | 0.3 | -6.3
Cc1ccc(NC(=O)c2cc(NC(=O)c3ccccc3C(=O)O)ccc2N2CCCCC2)cc1 | 2.8 | 98.6* | 50.7* | -3.3 | -5.3
Cc1ccc(NC(=O)CSCC(=O)O)cc1 | 3.9 | 97.8* | -2.5 | -1.4 | -1.4
CN(C)c1ccc(C(=O)c2ccccc2C(=O)O)c(O)c1 | -2.9 | -6.2 | -3.7 | -2.5 | -8.7
Cc1cc(=O)[nH]c(S/C=C/c2ccccc2)n1 | 4.1 | 98.4* | 1.1 | -0.6 | 3.4
NS(=O)(=O)c1ccc(CNC(=O)c2scc3c2CCCC3)cc1 | nt | -9.7 | -4.7 | 3.4 | -6.1
COc1ccc2c(c1O)-c1ccccc1CCN(C)C2 | 5.0 | 50.3 | 2.2 | 0.8 | -0.6
NC(=O)c1c(NC(=O)c2ccccc2Cl)sc2c1CCC2 | 14.8 | 91.2* | -1.0 | 0.0 | 1.3
Cc1cccc(N2C(N)=C(C#N)C(C#N)(C#N)C2c2ccccc2)c1 (stereo not drawn) | 0.0 | 36.9 | nt | 0.3 | 9.7
COCCNC(=O)/C(C#N)=C/c1cccc(/C=C(\C#N)C(=O)NCCOC)c1 | 0.8 | -1.4 | nt | -0.4 | -2.3
O=C1NC(=O)/C(=C/c2ccc(N3CCOCC3)o2)N1 | 5.9 | -8.2 | 31.1* | -0.8 | -1.1
O=C(CCCc1ccccc1)NCCS(=O)(=O)N1CCN(c2ccccc2F)CC1 | -0.6 | -3.1 | -2.7 | -0.5 | -1.0
CCOC(=O)N1CCC(Nc2c(NCCCN(CC)c3cccc(C)c3)c(=O)c2=O)CC1 | 1.3 | 98.9* | nt | -0.4 | 14.1
COC(=O)c1c(NC(=O)/C=C/C(=O)O)sc(C)c1-c1ccc(C)c(C)c1 | -2.4 | nt | -5.5 | -2.3 | 7.9
COc1ccc(CN2CCNC(=O)C2CC(=O)NC2CCCC2)cc1OC (stereo not drawn) | 3.9 | -1.6 | -3.0 | 0.8 | 5.0
COc1cc(/C=C2/C(=O)NN(c3ccc(Cl)c(Cl)c3)C2=O)cc([N+](=O)[O-])c1O | -1.4 | 98.4* | 0.5 | nt | 2.0
COc1cc(C(=O)N/N=C/c2cccc(Oc3ccccc3)c2)ccc1O | 9.1 | 84.9* | -5.3 | -3.1 | 17.2
O=C(CN1C(=O)COc2ccc(S(=O)(=O)N3CCOCC3)cc21)NCc1ccccn1 | -2.5 | -5.6 | 7.5 | -0.3 | 9.4
C#CCNC(=O)C1=C[C@@H](c2ccc3c(c2)OCO3)C[C@@H](OCCCCO)O1 | -1.0 | -13.0 | 5.2 | -0.8 | 15.9
C/C(=N\NC(=O)c1ccc(F)cc1)c1ccccn1 | -2.1 | 0.4 | 0.2 | -1.8 | -5.2
Cn1ccnc1SCC(=O)Nc1cc(S(=O)(=O)N2CCOCC2)ccc1Cl | -9.1 | 97.6* | -4.0 | -2.6 | 9.6
SMILES | DYRK1A inh | ALR inh | CAL PDZ FP-1 | CAL PDZ FP-2 | Rtt109 HAT inh
Nc1ccc2c(c1)Oc1ccccc1C=C2 | -0.9 | nt | -1.5 | 0.3 | -0.4
Nc1ccc2c(c1)COc1ccccc1O2 | 7.5 | 99.1* | 1.3 | 0.9 | -8.0
CCc1ccc(-c2nc(CN3CCCC(C(=O)O)C3)c(C)o2)cc1 (stereo not drawn) | 1.9 | -2.1 | nt | -0.6 | 15.7
CC(=O)Nc1ccc(C(=O)O)cc1 | 0.4 | nt | 0.7 | 0.5 | -4.3
COc1ccc(NC(=O)CSc2nnc(CCC(=O)O)c(=O)n2N)cc1 | -3.4 | 98.0* | -3.2 | -2.0 | 5.2
COc1cc(-c2cc[n+](C)cc2)ccc1O | -1.2 | 99.0* | -2.5 | -0.1 | 7.1
COc1cc(/C=N/NC(=O)c2ccc3c(c2)OCO3)ccc1O | 2.6 | 98.7* | 0.7 | -2.3 | -1.3
CC1CCCC(NC(=O)C2CCN(S(=O)(=O)c3cnc[nH]3)CC2)C1C (stereo not drawn) | -6.0 | 0.6 | 64.2* | -0.6 | -10.7
CN(NC(=O)c1ccccc1F)c1ccc([N+](=O)[O-])cn1 | -0.1 | -4.5 | 54.8* | -0.8 | 7.6
COc1ccc(-c2nc(-c3ccccc3)c(-c3cc([N+](=O)[O-])ccc3C)[nH]2)cc1O | 16.3 | 61.7 | -0.4 | -0.7 | 16.9
CCS(=O)(=O)c1nc(S(=O)(=O)c2ccc(Cl)cc2)c(N2CCOCC2)s1 | 6.6 | -1.7 | -4.0 | -0.8 | -3.0
Cc1occc1-c1nnc(SC(C)C(=O)Nc2ccccc2F)o1 (stereo not drawn) | -0.8 | nt | -3.8 | -2.9 | 6.1
CCC(C)(C)C1CCC(=NNc2nc3ccccc3[nH]2)CC1 (stereo not drawn) | 5.7 | 0.8 | 7.2 | 0.5 | -2.9
Cc1ccc2c(c1)-n1c(nc3ccc(C)cc3c1=O)C(Cc1ccc(O)cc1)NC2=O (stereo not drawn) | nt | 1.1 | nt | nt | nt
CC(=O)N1CCN=C1SCc1cccc(C(F)(F)F)c1 | -1.9 | 98.7* | -1.8 | -0.8 | -3.8
O=C(c1ccccc1)C(CCc1ccccn1)CCc1ccccn1 | 2.2 | nt | 46.6* | 24.0 | -0.9
COc1ccc(/C=N/NC(=O)CCc2n[nH]c(=O)[nH]c2=O)cc1O | 2.0 | 99.3* | -2.4 | 0.0 | -9.0
CSc1sc(-c2ccnc(=S)[nH]2)c(-c2ccccc2)c1C#N | nt | 96.0* | nt | nt | nt
COc1cc(OC)cc(C(=O)NCC2CCCN(C(=O)c3oc(C)cc3C)C2)c1 (stereo not drawn) | -4.4 | -0.9 | 46.2* | -0.5 | -5.3
CN(C)c1ccc(NC(=O)c2cnsn2)cc1 | nt | 99.2* | 9.0 | 0.1 | -1.2
Cc1ccc(C(=O)CSc2ncn[nH]2)cc1 | -6.6 | 55.1 | 3.5 | 0.6 | 7.9
COC(=O)c1cnn(-c2ccc(Cl)cc2)c1/C=N/NC(N)=S | nt | 8.7 | -2.5 | -1.2 | 9.9
Cc1sc2nc(CSCC(=O)Nc3ccc(C(=O)N(C)C)cc3)[nH]c(=O)c2c1C | 7.4 | 98.8* | -0.2 | -0.1 | -0.1
COCCCNC(=O)c1c(NC(=O)c2cccs2)sc2c1CCCC2 | 9.2 | 86.3* | nt | 0.9 | 2.3
CC12C(=O)N(Cc3ccco3)C(=O)C1C1c3ccccc3C2c2ccccc21 (stereo not drawn) | -1.5 | -2.6 | 102.8* | nt | 5.6
